Measured values published in PMC12779259 (Metallomics : integrated biometal science, 2019).
In brackets after ≈: the same amount, converted by molar mass.

Assays:
S. aureus [1] = assay: MIC determination against S. aureus in RPMI; assay type: cell-based, Staphylococcus aureus; details: for ^CuMIC (S. aureus): MIC in 50 μM copper supplemented medium
THP-1 monocytic cells = assay: Toxicity testing on THP-1 monocyte cells; assay type: cell-based, human; details: 24 h
GAPDH = molecular target: T1, GAPDH (Staphylococcus aureus, UniProt Q6GIL8); assay: GAPDH activity in lysates of treated bacteria; assay type: cell-based; details: 30 minutes treatment; 50 µM Cu, 10 µM PZP-915, 10 µM 915+50 µM Cu
T1 sequence (Q6GIL8 1-336): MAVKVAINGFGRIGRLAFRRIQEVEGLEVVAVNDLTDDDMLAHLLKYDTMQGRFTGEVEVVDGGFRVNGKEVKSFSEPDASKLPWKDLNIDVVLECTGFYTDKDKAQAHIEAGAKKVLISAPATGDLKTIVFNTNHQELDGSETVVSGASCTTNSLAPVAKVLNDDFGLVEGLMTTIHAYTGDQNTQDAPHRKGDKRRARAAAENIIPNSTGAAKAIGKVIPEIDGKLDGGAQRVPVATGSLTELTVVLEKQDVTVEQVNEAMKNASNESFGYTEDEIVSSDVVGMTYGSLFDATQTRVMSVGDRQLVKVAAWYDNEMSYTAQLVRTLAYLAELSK
Summary of the method: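 After the 30 min treatment, bacteria washed to remove extracellular copper, then lysed. GAPDH activity measured in the lysates.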

[2] = Determination of binding constants by UV/Vis; details: 25 uM HEPES buffer pH 7.2
S. aureus [3] = assay: Time to death assay and bactericidal activity; assay type: cell-based, Staphylococcus aureus; details: for mode of action (bactericidal vs bacteriostatic): CFU
S. aureus Newman = assay: Membrane potential, DiOC2; assay type: cell-based, Staphylococcus aureus; details: within 30 min; 10 μM PZP-915 and/or 50 μM Cu
[4] = test system: S. aureus strain LAC carrying pHluorin; assay type: cell-based, Staphylococcus aureus; details: mildly acidic medium (pH 6.2)
[5] = test system: preformed S. aureus biofilms; assay: Biofilm eradication assay; assay type: cell-based, Staphylococcus aureus; details: preformed S. aureus Newman biofilms, 24 hours treatment
[6] = test system: methicillin resistant S. aureus strains; assay: MIC against clinically isolated MRSA strains; assay type: cell-based, Staphylococcus aureus; details: 5 clinically isolated MRSA strains, 50 μM Cu
[7] = Toxicity testing on THP-1 monocyte cells; assay type: cell-based, human; details: human, THP-1 monocytic cells

For `CNC(=S)NN=CC=NNC(=S)NC` [GTSM], the “^CuMIC (S. aureus)” value (S. aureus [1]) was 0.3 µM, the “^CuIC90 (THP1)” value (THP-1 monocytic cells; IC90 in the presence of 25 μM copper) was 0.15 µM and the IC90 (THP-1 monocytic cells; read-out: IC90 (THP1), 90% inhibition relative to untreated controls, no Cu) was over 10 µM.
For `Cc1nn2c(=O)cc(Cc3ccccc3)[nH]c2c1-c1ccc(Cl)cc1` [PZP-915, 5‐benzyl‐3‐(4‐chlorophenyl)‐2‐methyl‐4H,7H‐pyrazolo[1,5‐a]pyrimidin‐7‐one], the “GAPDH activity in cell lysates” value (GAPDH) was “did not alter GAPDH activity”, the “binding constant, 1st order reaction of copper binding” value [2] was 3.8×10^5 Lmol^−1 and the “binding constant, 2nd order complex with copper” value [2] was 6.18 Lmol^−1. The “binding constant, 3rd order complex with copper” value [2] was 47.65 Lmol^−1, the “time to achieve complete inhibition of growth” value (S. aureus [3]; 0.6 µM PZP-915 in the presence of 50 µM Cu) was 2 h and the recoverable viable bacteria (S. aureus [3]; 24h treatment, 50 μM Cu added, consistent with bactericidal activity) was “no viable cells could be recovered”. For the same molecule, the “mode of action (bactericidal vs bacteriostatic)” value (S. aureus [3]; 24h treatment, presence of 50 μM Zn) was “bacteriostatic”, the “mode of action (bactericidal vs bacteriostatic)” value (S. aureus [3]; 24h treatment, standard medium, absence of Cu) was “bacteriostatic” and the “Cu concentration required to display similar potency” value (S. aureus [3]; dose-matrix, 0.6 µM PZP-915) was 50 µM. For the same molecule, the “Cu concentration required to exert potent antibacterial properties” value (S. aureus [3]; dose-matrix, 10 µM PZP-915) was 1.25 µM, the “effect on membrane potential (DiOC2(3) red/green ratio)” value (S. aureus Newman) was “decreased the membrane potential, although to a much lesser extent” and the “activity in medium supplemented with both Cu and BCS” value (S. aureus [1]; 50 μM Cu, 500 μM BCS) was “about the same as in standard medium”. For the same molecule, the “effect of Fe on activity” value (S. aureus [1]; 50 μM Fe supplemented medium) was “no effect”, the “improvement of activity by Zn in comparison to standard medium” value (S. aureus [1]; 50 μM Zn supplemented medium) was 4 fold and the “impact of BCS addition to standard medium on activity” value (S. aureus [1]; 500 μM BCS, no Cu supplementation) was “no impact”. For the same molecule, the “^CuMIC (S. aureus)” value (S. aureus [1]) was 0.6 µM, the MIC (S. aureus [1]; Staphylococcus aureus, read-out: MIC (S. aureus)) was 5 µM (≈ 1.75 µg/mL) and the “change of intracellular pH” value [4] was “no or only a minor impact”. The “concentration for complete eradication of S. aureus in biofilms” value [5] was 0.6 µM, the “MIC against MRSA strains in comparison to S. aureus Newman” value [6] was “no difference” and the IC90 at 24 h [7] was over 40 µM.
In the case of “Carbonyl cyanide m-chlorophenyl hydrazine [CCCP, reference compound]”, the “change of intracellular pH” value [4] is reported as “almost instantaneous pH drop”.
For Iron, the “concentration up to which no toxicity to S. aureus was observed” value (S. aureus [1]; metal alone) was over 3.2 mM.
